This is an account of results in ChEMBL document CHEMBL4041489, “Meroterpenoids and Chalcone-Lignoids from the Roots of Mimosa diplotricha” (J Nat Prod, 2016).

A short description of experiment [1]: Inhibition of rat protein farnesyltransferase pretreated for 15 mins followed by dansyl-Gly-Cys-Val-Leu-Ser-OH substrate addition in presence of farnesyl pyrophosphate measured after 30 mins by fluorescence assay.
The subject of the next experiment is HepG2. Kind of experiment: Antiproliferative activity against human HepG2 cells measured after 72 hrs by SRB assay. It counts as functional. The conditions noted are these: HepG2, 72 h. In a few lines: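 HepG2 cells from BCRC grown in RPMI 1640 with 10% FBS, nonessential amino acids, penicillin/streptomycin at 37 °C, 5% CO2. Cells were seeded in 10% FBS medium, and a T0 plate was TCA-fixed at 24 h. Compound or DMSO was added for 72 h, then cells were fixed with 10% TCA and stained with 0.4% SRB. Absorbance read at 515 nm; % growth vs T0 and control gave GI50.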
Background: The SRB assay estimates cell density from bound dye.

Experiment [2] in a line: Inhibition of porcine brain protein farnesyltransferase using p21 ras protein as substrate in presence of [3H]FPP after 1 hr by liquid scintillation counting method. Also on record: species or system Sus scrofa.

Where only a bound is given, the exact number is not on record here.

Turning to `COC1=CC(=O)[C@@]2(c3cc(=O)c4ccc(OC)cc4o3)[C@H](C[C@]3(C)[C@@H](C(=O)O)CC=C4[C@H]3CCCC4(C)C)C(C)=CC[C@H]2C1=O`, the IC50 in experiment [1] came to 7.5 µM. In addition, in the experiment on HepG2, the GI50 is > 10 µM.
The matching figures for `COC1=CC(=O)[C@@]2(c3cc(=O)c4c(O)cc(OC)cc4o3)[C@H](C[C@]3(C)[C@@H](C(=O)O)CC=C4[C@H]3CCCC4(C)C)C(C)=CC[C@H]2C1=O`: 5 µM and 8.6 µM.
The matching figures for `COC1=CC(=O)[C@@]2(c3cc(=O)c4c(O)cc(O)cc4o3)[C@H](CC=C(C)[C@@H]2C[C@]2(C)[C@@H](C(=O)O)CC=C3[C@H]2CCCC3(C)C)C1=O`: 5.1 µM and > 10 µM.
For `COC1=CC(=O)[C@@]2(c3cc(=O)c4ccc(O)cc4o3)[C@H](CC=C(C)[C@@H]2C[C@]2(C)[C@@H](C(=O)O)CC=C3[C@H]2CCCC3(C)C)C1=O`, the IC50 in experiment [1] worked out at 27.9 µM. The GI50 in the experiment with HepG2 is > 10 µM.
The matching figures for `COC1=CC(=O)[C@@]2(c3cc(=O)c4c(O)cc(O)cc4o3)[C@H](C[C@]3(C)[C@@H](C(=O)O)CC=C4[C@H]3CCCC4(C)C)C(C)=CC[C@H]2C1=O`: 8.5 µM and > 10 µM.
For `COC1=CC(=O)[C@@]2(c3cc(=O)c4ccc(O)cc4o3)[C@H](C[C@]3(C)[C@@H](C(=O)O)CC=C4[C@H]3CCCC4(C)C)C(C)=CC[C@H]2C1=O`, the IC50 in experiment [1] is 47 µM. Also, in the experiment on HepG2, the GI50 is > 10 µM.
With `CSCC[C@H](NC(=O)c1ccc(NC(=O)[C@@H](N)CS)cc1)C(=O)O`, the figures for the IC50 in experiment [1] and in experiment [2] were 0.1 µM and 50 to 75 nM, respectively.

As usually defined, the IC50 is the midpoint of a concentration-inhibition curve. What is called GI50 is the concentration giving 50% growth inhibition. A low value points to greater sensitivity of the cells.
